ChEMBL document CHEMBL3792374, “Discovery of a ring-opened derivative of 3-n-butylphthalide bearing NO/H2S-donating moieties as a potential anti-ischemic stroke agent” (Eur J Med Chem, 2016)
Active and inactive are the calls of the source. No cut-off for these calls is given here.

Tests used:
[1] = Antiplatelet activity in rabbit platelet-rich plasma assessed as inhibition of ADP-induced platelet aggregation at 0.1 mM preincubated for 5 mins followed by addition of ADP measured within 5 mins by Borns turbidimetric method in presence of H2S scavenger BSS; type: functional; conditions: Oryctolagus cuniculus
In short: (§1)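 Rabbit carotid blood was citrated (3.8%, 9:1). PRP was obtained at 500 g for 10 min and PPP at 3000 g for 10 min. PRP was preincubated in duplicate for 5 min at 37 °C with 0.1 mM compound, plus carboxy-PTIO or BSS where indicated. ADP was then added and maximal light transmission recorded within 5 min, within 3 h of blood collection. Inhibition % was calculated versus control. Mean ± SD of three independent experiments.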

[2] = Induction of nitric oxide release in potassium phosphate buffer at pH 7.4 at 0.1 mM after 120 mins by Griess assay; type: physicochemical; conditions: pH 7.4, 2 h, 100 µM
In short: (§2)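 Compound (0.1 mM) in PBS pH 7.4 containing 2% DMSO and 5.0 mM L-cysteine was held at 37 °C for 15–300 min. Samples were taken every 15 min up to 120 min, then every 30 min. Each sample was reacted with Griess reagent for 10 min at 37 °C and absorbance read at 540 nm. Nitrite was quantified from a nitrite standard curve. Means reported; intra-group variation <10%.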

Rattus norvegicus [3] = experiment: Neuroprotective activity in Sprague-Dawley rat model of transient middle cerebral artery occlusion stroke model assessed as neurological deficit at 80 mg/kg administered via oral gavage for 7 days after ischemia onset measured 24 hrs after middle cerebral artery occlusion by Longa's method; type: functional, organism-based; conditions: in the assay text read “before ischemia onset” for “after ischemia onset”
In short: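 Male SD rats (280–320 g) received daily gavage for 7 days, with 0.5% CMC-Na as vehicle. Two hours after the last dose they underwent 2 h MCAO with reperfusion under chloral hydrate anesthesia; core temperature was held at 37 °C. Neurological deficit was scored blinded by Longa's method 24 h after reperfusion, between 10 and 11 a.m. Kruskal–Wallis test followed by Mann–Whitney U test.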

[4] = Antiplatelet activity in rabbit platelet-rich plasma assessed as inhibition of ADP-induced platelet aggregation preincubated for 5 mins followed by addition of ADP measured within 5 mins by Borns turbidimetric method; type: functional; conditions: Oryctolagus cuniculus
In short: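 Platelet-rich plasma from citrated rabbit carotid blood was preincubated in duplicate at 37 °C for 5 min with compound at 0.1, 0.2, 0.4, 0.8 or 1.6 mM. ADP-induced aggregation was then recorded turbidimetrically, as maximal light transmission within 5 min. Inhibition was calculated versus vehicle control, and IC50 values were derived. Mean ± SD, n = 6, ANOVA/Tukey.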

[5] = Induction of nitric oxide release in potassium phosphate buffer at pH 7.4 at 0.1 mM after 240 mins by Griess assay; type: physicochemical; conditions: pH 7.4, 4 h, 100 µM; in short: as §2
Rattus norvegicus [6] = experiment: Antioxidant activity in Sprague-Dawley rat brain tissue model of transient middle cerebral artery occlusion stroke model assessed as increase in glutathione peroxidase levels per mg of protein at 80 mg/kg […] measured 24 hrs after reperfusion by DTNB assay relative to control; type: functional
Rattus norvegicus [7] = experiment: Antioxidant activity in Sprague-Dawley rat brain tissue model of transient middle cerebral artery occlusion stroke model assessed as malondialdehyde levels per mg of protein at 80 mg/kg administered via oral gavage for 7 days after ischemia onset measured 24 hrs after reperfusion (reference value: 1.46 nmol); type: functional; conditions: in the assay text read “before ischemia onset” for “after ischemia onset”
In short: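 Male SD rats (280–320 g; n = 12 per group) were gavaged daily for 7 days, with 0.5% CMC-Na as vehicle. Two hours after the last dose they were anesthetized with chloral hydrate (300 mg/kg ip) and underwent 2 h MCAO followed by reperfusion. Brains were taken 24 h after reperfusion, rinsed in cold saline and stored at −70 °C. Protein was quantified, then GSH, SOD, GSH-Px and MDA were measured by kits. Mean ± SD, n = 6, ANOVA/Tukey.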

Rattus norvegicus [8] = experiment: Neuroprotective activity in Sprague-Dawley rat model of transient middle cerebral artery occlusion stroke model assessed as reduction in brain water content at 380 mg/kg administered via oral gavage for 7 days after ischemia onset measured 24 hrs after middle cerebral artery occlusion; type: functional, organism-based; conditions: in the assay text read “before ischemia onset” for “after ischemia onset”
In short: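 Male SD rats were gavaged daily for 7 days, with 0.5% CMC-Na as vehicle, then underwent 2 h MCAO with reperfusion. At 24 h after reperfusion the ischemic hemisphere was weighed wet, dried at 100 °C for 24 h and reweighed. Water content was calculated as (wet − dry)/wet × 100%. Mean ± SD, n = 6, ANOVA/Tukey.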

[9] = Antiplatelet activity in rabbit platelet-rich plasma assessed as inhibition of ADP-induced platelet aggregation at 0.1 mM preincubated for 5 mins followed by addition of ADP measured within 5 mins by Borns turbidimetric method in presence of nitric oxide scavenger carboxy-PTIO; type: functional; conditions: Oryctolagus cuniculus; in short: as §1
Liver [10] = experiment: Induction of hydrogen sulfide release in rat liver homogenate at 100 uM after 15 mins by microplate reader method (reference value: 1.03 to 1.21%); type: functional, tissue-based
In short: (§3)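 Compound was incubated at 37 °C for 0–90 min with fresh rat liver homogenate. The reaction was stopped with 1% zinc acetate and 10% trichloroacetic acid. N,N-dimethyl-p-phenylenediamine sulfate in 7.2 M HCl and FeCl3 in 1.2 M HCl were added, and absorbance was read at 670 nm after 10 min. Values were calculated against an NaHS standard curve as cumulative % conversion to H2S, n = 6.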

Rattus norvegicus [11] = experiment: Antioxidant activity in Sprague-Dawley rat brain tissue model of transient middle cerebral artery occlusion stroke model assessed as increase in superoxide dismutase levels per mg of protein at 80 mg/kg […] measured 24 hrs after reperfusion by nitroblue tetrazolium assay relative to control; type: functional
[12] = Induction of nitric oxide release in potassium phosphate buffer at pH 7.4 at 0.1 mM after 90 mins by Griess assay; type: physicochemical; conditions: pH 7.4, 1.5 h, 100 µM; in short: as §2
[13] = Induction of nitric oxide release in potassium phosphate buffer at pH 7.4 at 0.1 mM after 15 mins by Griess assay; type: physicochemical; conditions: pH 7.4, 0.25 h, 100 µM; in short: as §2
Rattus norvegicus [14] = experiment: Antioxidant activity in Sprague-Dawley rat brain tissue model of transient middle cerebral artery occlusion stroke model assessed as increase in glutathione levels per mg of protein at 80 mg/kg […] measured 24 hrs after reperfusion by DTNB assay (reference value: 23.47 nmol); type: functional
[15] = Induction of nitric oxide release in potassium phosphate buffer at pH 7.4 at 0.1 mM after 75 mins by Griess assay; type: physicochemical; conditions: pH 7.4, 1.25 h, 100 µM; in short: as §2
Rattus norvegicus [16] = experiment: Antioxidant activity in Sprague-Dawley rat brain tissue model of transient middle cerebral artery occlusion stroke model assessed as increase in glutathione peroxidase levels per mg of protein at 380 mg/kg […] measured 24 hrs after reperfusion by DTNB assay relative to control; type: functional
[17] = Induction of nitric oxide release in potassium phosphate buffer at pH 7.4 at 0.1 mM after 60 mins by Griess assay; type: physicochemical; conditions: pH 7.4, 1 h, 100 µM; in short: as §2
Liver [18] = experiment: Induction of hydrogen sulfide release in rat liver homogenate at 100 uM after 30 mins by microplate reader method (reference value: 1.03 to 1.21%); type: functional, tissue-based; in short: as §3
[19] = Induction of nitric oxide release in potassium phosphate buffer at pH 7.4 at 0.1 mM after 30 mins by Griess assay; type: physicochemical; conditions: pH 7.4, 0.5 h, 100 µM; in short: as §2
Liver [20] = experiment: Induction of hydrogen sulfide release in rat liver homogenate at 100 uM after 90 mins by microplate reader method (reference value: 1.03 to 1.21%); type: functional, tissue-based; in short: as §3

With `CCCCC(OC(=O)CN1CCN(CCCCCOc2ccc(-c3cc(=S)ss3)cc2)CC1)c1ccccc1C(=O)Oc1ccc(/C=C/C(=O)OCCO[N+](=O)[O-])cc1OC` (racemic) the inhibition at 100 µM [1] was 20.9%, the Activity [2] was 10.09 µM and the Activity (Rattus norvegicus [3]) was “inactive”. The IC50 [4] was 140 µM, the Activity [5] was 10.35 µM and the Activity (Rattus norvegicus [6]) was 29.57%. The Activity (Rattus norvegicus [7]) was 1.07 nmol, the Activity (Rattus norvegicus [8]) was “Active” and the inhibition at 100 µM [9] was 29.1%. The Activity (Liver [10]) was 2.83%, the Activity (Rattus norvegicus [11]) was 23.07% and the Activity [12] was 9.14 µM. The Activity [13] was 3.16 µM, the Activity (Rattus norvegicus [14]) was 25.22 nmol and the Activity [15] was 8.48 µM. It also gave an Activity (Rattus norvegicus [16]) of 69.26%, an Activity [17] of 8.03 µM and an Activity (Liver [18]) of 3.04%. For the same molecule, the Activity [19] was 5.48 µM and the Activity (Liver [20]) was 4.4%.
